Experimental data from ChEMBL document CHEMBL4257579, “Analogs of penfluridol as chemotherapeutic agents with reduced central nervous system activity” (Bioorg Med Chem Lett, 2018).

Experiments:
Format in all cases: cell-based
[1] = molecular target: T1, Beta-3 adrenergic receptor (Homo sapiens, UniProt P13945); test: Displacement of [3H]CGP12177 from human beta 3 adrenergic receptor expressed in HEK293FlpIN cells by radioligand binding assay relative to control; conditions: concentration not given here
Target sequence in this assay (P13945 whole entry, looked up): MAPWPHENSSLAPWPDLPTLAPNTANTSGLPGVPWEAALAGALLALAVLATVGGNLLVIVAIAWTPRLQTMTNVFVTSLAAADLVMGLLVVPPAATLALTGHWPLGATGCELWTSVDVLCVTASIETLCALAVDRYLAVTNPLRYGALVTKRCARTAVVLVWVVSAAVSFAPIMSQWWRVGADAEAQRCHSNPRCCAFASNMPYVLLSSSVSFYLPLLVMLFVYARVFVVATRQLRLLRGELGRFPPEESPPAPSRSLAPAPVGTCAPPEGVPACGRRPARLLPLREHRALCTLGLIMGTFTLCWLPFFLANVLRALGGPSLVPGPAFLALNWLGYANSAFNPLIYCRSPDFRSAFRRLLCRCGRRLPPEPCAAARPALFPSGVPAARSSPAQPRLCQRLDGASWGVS

[2] = molecular target: Alpha-1D adrenergic receptor (Homo sapiens) (UniProt P25100); test: Displacement of [3H]Prazosin from human alpha 1D adrenergic receptor expressed in HEK cells by radioligand binding assay relative to control; conditions: concentration not given here
Chain of Alpha-1D adrenergic receptor (Homo sapiens) (P25100 whole entry): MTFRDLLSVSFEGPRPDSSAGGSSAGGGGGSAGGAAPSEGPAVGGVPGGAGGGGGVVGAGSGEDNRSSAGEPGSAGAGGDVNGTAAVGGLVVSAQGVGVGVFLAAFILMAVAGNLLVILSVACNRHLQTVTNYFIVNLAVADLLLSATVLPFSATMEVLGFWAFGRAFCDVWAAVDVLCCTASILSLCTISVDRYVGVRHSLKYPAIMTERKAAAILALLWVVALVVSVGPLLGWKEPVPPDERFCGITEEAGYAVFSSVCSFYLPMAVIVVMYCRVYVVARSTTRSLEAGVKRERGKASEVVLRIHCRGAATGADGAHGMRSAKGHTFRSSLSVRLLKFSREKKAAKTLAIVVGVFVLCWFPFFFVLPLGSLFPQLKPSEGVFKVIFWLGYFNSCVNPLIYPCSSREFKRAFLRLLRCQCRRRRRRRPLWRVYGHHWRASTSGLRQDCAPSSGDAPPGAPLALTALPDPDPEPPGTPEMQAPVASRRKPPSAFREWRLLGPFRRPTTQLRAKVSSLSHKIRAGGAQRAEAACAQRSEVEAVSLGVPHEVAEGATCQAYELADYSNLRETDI

[3] = molecular target: Alpha-1D adrenergic receptor (Homo sapiens, UniProt P25100); test: Displacement of [3H]Prazosin from human alpha 1D adrenergic receptor expressed in HEK cells by radioligand binding assay
Chain of Alpha-1D adrenergic receptor (P25100 whole entry): as above
Summary of the method: (§1)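 Ki values were calculated from the radioligand displacement data.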

[4] = molecular target: Alpha-2C adrenergic receptor (Homo sapiens) (UniProt P18825); test: Displacement of [3H]Rauwolscine from human alpha 2C adrenergic receptor expressed in MDCK cells by radioligand binding assay relative to control; conditions: concentration not given here
Chain of Alpha-2C adrenergic receptor (Homo sapiens) (P18825 whole entry): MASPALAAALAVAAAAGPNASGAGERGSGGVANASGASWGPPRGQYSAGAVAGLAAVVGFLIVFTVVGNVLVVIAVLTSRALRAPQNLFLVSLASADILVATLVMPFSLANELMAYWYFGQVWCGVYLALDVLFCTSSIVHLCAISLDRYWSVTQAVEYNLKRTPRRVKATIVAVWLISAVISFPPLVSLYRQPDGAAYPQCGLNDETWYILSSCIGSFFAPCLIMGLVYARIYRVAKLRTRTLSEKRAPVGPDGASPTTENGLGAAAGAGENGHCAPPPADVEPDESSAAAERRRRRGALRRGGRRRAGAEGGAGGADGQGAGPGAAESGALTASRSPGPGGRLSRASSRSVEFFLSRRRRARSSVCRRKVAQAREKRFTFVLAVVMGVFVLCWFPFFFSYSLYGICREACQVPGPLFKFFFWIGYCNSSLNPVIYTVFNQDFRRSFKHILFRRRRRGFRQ

[5] = molecular target: Alpha-2B adrenergic receptor (Homo sapiens, UniProt P18089); test: Displacement of [3H]Rauwolscine from human alpha 2B adrenergic receptor expressed in HEK293T cells by radioligand binding assay; summary of the method: as §1
Chain of Alpha-2B adrenergic receptor (P18089 whole entry): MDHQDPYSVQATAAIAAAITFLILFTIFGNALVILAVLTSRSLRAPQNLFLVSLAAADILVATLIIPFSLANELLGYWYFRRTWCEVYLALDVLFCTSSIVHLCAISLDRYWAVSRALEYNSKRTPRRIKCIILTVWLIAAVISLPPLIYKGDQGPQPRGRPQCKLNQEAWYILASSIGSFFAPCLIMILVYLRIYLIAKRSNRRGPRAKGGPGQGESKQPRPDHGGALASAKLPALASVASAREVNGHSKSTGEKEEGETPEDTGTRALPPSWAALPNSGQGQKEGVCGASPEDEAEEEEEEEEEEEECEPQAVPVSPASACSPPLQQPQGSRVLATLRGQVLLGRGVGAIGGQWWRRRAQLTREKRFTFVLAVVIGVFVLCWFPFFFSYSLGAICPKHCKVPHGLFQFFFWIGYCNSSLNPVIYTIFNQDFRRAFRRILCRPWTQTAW

[6] = molecular target: T1, Beta-3 adrenergic receptor; test: Displacement of [3H]CGP12177 from human beta 3 adrenergic receptor expressed in HEK293FlpIN cells by radioligand binding assay; summary of the method: as §1
Target sequence in this assay (P13945 whole entry): as the sequence (P13945 whole entry, looked up) above

[7] = molecular target: Alpha-2B adrenergic receptor (Homo sapiens) (UniProt P18089); test: Displacement of [3H]Rauwolscine from human alpha 2B adrenergic receptor expressed in HEK293T cells by radioligand binding assay relative to control; conditions: concentration not given here
Chain of Alpha-2B adrenergic receptor (Homo sapiens) (P18089 whole entry): as the sequence (P18089 whole entry) above

SMILES: OC1(c2ccc(Cl)c(C(F)(F)F)c2)CCN(CCCC(c2ccc(F)cc2)c2ccc(F)cc2)CC1 [PENFLURIDOL]
- inhibition [1]: 94%
- inhibition [2]: 95.7%
- Ki [3]: 0.602 µM
- inhibition [4]: 100%
- Ki [5]: 0.401 µM
- Ki [6]: 0.515 µM
- inhibition [7]: 95.6%
